{"source": "ChEMBL document CHEMBL4765233", "about": "“From Lead to Drug Candidate: Optimization of 3-(Phenylethynyl)-1H-pyrazolo[3,4-d]pyrimidin-4-amine Derivatives as Agents for the Treatment of Triple Negative Breast Cancer” (J Med Chem, 2016)", "key": {"[1]": {"test_system": "BT-474", "assay": "Antiproliferative activity against human BT-474 cells assessed as reduction in cell viability incubated for 72 hrs by MTT assay", "format": "functional, cell-based", "conditions": "BT-474, 72 h", "outline": "(§1)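 MTT viability assay. ATCC cell lines were grown in designated medium with 10% FBS at 37 °C, 5% CO2. Cells seeded at 1500−30000 per well and incubated 24 h, then exposed to compound (0−10 μg/mL) for 72 h. MTT added for 2−4 h. Formazan dissolved in DMSO (adherent) or acidified SDS overnight (suspension), absorbance read at 570 nm. Triplicates; IC50 calculated.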"}, "[2]": {"test_system": "MDA-MB-231", "assay": "Induction of apoptosis in human MDA-MB-231 cells assessed as late apoptotic cells at 0.01 uM incubated for 24 hrs by annexin V-FITC and propidium iodide staining based flow cytometry analysis (reference value: 0.85 %)", "format": "functional"}, "[3]": {"test_system": "MDA-MB-231", "assay": "Induction of apoptosis in human MDA-MB-231 cells assessed as late apoptotic cells at 0.03 uM incubated for 24 hrs by annexin V-FITC and propidium iodide staining based flow cytometry analysis (reference value: 0.85 %)", "format": "functional"}, "[4]": {"assay": "AUC (0 to t) in Sprague-Dawley rat at 10 mg/kg, po administered via gavage by LC-MS analysis", "format": "ADME, organism-based", "parameters": "dose 10 mg/kg", "conditions": "in vivo"}, "[5]": {"test_system": "PLC-PRF-5", "assay": "Antiproliferative activity against human PLC-PRF-5 cells assessed as reduction in cell viability incubated for 72 hrs by MTT assay", "format": "functional, cell-based", "conditions": "PLC-PRF-5, 72 h", "outline": "as §1"}, "[6]": {"target": "Ribosomal protein S6 kinase alpha-1 (Homo sapiens, UniProt Q15418)", "sequence (Q15418 whole entry)": "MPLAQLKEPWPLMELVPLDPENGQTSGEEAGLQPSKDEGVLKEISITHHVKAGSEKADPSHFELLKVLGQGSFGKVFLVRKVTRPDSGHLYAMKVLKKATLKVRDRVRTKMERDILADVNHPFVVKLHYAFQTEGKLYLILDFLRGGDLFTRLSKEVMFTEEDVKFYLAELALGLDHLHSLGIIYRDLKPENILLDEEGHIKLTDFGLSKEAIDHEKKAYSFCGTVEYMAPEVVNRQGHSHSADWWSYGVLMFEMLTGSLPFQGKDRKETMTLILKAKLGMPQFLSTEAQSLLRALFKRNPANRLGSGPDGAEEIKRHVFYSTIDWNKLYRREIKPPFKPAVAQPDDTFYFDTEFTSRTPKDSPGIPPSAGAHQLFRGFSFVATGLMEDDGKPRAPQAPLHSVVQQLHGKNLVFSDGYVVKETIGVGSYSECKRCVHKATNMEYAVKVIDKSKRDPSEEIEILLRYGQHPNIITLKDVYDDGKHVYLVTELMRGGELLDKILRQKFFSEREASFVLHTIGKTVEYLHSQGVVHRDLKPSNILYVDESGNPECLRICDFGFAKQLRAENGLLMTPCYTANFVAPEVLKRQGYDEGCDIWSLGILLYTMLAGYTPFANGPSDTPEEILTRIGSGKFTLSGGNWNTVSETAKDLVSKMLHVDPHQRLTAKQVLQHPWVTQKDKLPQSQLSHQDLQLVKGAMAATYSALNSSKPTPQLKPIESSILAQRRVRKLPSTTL", "assay": "Inhibition of human full length recombinant RSK1 using KKKNRTLSVA as substrate incubated for 40 mins in presence of [gamma33P-ATP] by radiometric scintillation counting analysis", "outline": "(§2)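 Radiometric kinase assay run as an external profiling service, with ATP at the Km of each kinase. IC50 values are means of two independent experiments.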"}, "[7]": {"test_system": "MDA-MB-231", "assay": "Inhibition of Fra1 phosphorylation in human MDA-MB-231 cells at >0.03 uM incubated for 20 hrs by Western blot analysis", "format": "functional, cell-based", "conditions": "dose microM >0.03, time 20.0 hrs", "outline": "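MDA-MB-231 cells treated with a series of concentrations for 20 h at 37 °C. Cells washed with ice-cold saline and lysed in RIPA buffer with protease cocktail. Lysates cleared at 12000 rpm for 10 min at 4 °C and protein quantified by Bradford. Equal protein separated by SDS-PAGE, transferred to PVDF and probed with antibodies.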"}, "[8]": {"test_system": "HT-29", "assay": "Antiproliferative activity against human HT-29 cells assessed as reduction in cell viability incubated for 72 hrs by MTT assay", "format": "functional, cell-based", "conditions": "HT-29, 72 h", "outline": "as §1"}, "[9]": {"test_system": "MDA-MB-231", "assay": "Increase in cleaved caspase-3 level in human MDA-MB-231 cells incubated for 20 hrs by Western blot analysis", "format": "functional, cell-based", "conditions": "dose 0.01-0.3 µM", "outline": "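MDA-MB-231 cells given a concentration series for 20 h at 37 °C. Cells lysed in RIPA with protease cocktail, cleared at 12000 rpm, 4 °C. Protein quantified by Bradford, equal amounts run on SDS-PAGE, transferred to PVDF and immunoblotted.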"}, "[10]": {"test_system": "MV4-11", "assay": "Antiproliferative activity against human MV4-11 cells assessed as reduction in cell viability incubated for 72 hrs by MTT assay", "format": "functional, cell-based", "conditions": "MV4-11, 72 h", "outline": "as §1"}, "[11]": {"target": "Tyrosine-protein kinase receptor TYRO3 (Homo sapiens, UniProt Q06418)", "sequence (Q06418 whole entry)": "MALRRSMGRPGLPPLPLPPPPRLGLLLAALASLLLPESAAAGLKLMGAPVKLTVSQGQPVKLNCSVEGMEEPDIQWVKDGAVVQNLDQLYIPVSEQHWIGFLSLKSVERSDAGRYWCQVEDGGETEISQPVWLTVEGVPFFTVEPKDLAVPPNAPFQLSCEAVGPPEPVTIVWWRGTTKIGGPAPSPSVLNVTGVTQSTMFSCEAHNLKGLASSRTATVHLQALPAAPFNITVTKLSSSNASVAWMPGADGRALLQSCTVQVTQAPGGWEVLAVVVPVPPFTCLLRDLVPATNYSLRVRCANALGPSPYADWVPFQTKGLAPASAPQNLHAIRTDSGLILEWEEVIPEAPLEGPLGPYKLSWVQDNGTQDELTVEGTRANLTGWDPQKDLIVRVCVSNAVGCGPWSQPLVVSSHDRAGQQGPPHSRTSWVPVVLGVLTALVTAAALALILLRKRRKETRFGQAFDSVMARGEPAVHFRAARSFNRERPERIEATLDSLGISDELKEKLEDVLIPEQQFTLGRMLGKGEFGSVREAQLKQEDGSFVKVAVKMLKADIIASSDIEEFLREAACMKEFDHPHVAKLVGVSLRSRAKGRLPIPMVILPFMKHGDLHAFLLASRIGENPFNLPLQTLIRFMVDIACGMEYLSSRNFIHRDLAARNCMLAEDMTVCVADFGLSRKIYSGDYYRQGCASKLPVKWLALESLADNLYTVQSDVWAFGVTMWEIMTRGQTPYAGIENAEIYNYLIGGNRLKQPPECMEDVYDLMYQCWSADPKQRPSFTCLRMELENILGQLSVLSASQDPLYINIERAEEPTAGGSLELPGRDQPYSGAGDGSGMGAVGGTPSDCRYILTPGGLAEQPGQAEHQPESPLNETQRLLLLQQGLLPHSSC", "assay": "Inhibition of human recombinant RSE (451 to end residues) using KVEKIGEGTYGVVYK as substrate incubated for 40 mins in presence of [gamma33P-ATP] by radiometric scintillation counting analysis", "outline": "as §2"}, "[12]": {"test_system": "NCI-H1437", "assay": "Antiproliferative activity against human NCI-H1437 cells assessed as reduction in cell viability incubated for 72 hrs by MTT assay", "format": "functional, cell-based", "conditions": "NCI-H1437, 72 h", "outline": "as §1"}}, "note": "Calls of active or inactive are those of the source. The calls are words filed in the database; no cut-off is given here."}
{"smiles": "Cc1ccc(NC(=O)c2ccc(C)c(C(F)(F)F)c2)cc1C#Cc1nn([C@H]2CC[C@H](O)CC2)c2ncnc(N)c12", "values": [{"measurement": "IC50", "setting": "[1]", "result": "> 10000", "unit": "nM"}, {"measurement": "Activity", "setting": "[2]", "result": 3.23, "unit": "%"}, {"measurement": "Activity", "setting": "[3]", "result": 11.2, "unit": "%"}, {"measurement": "AUC(0-t)", "setting": "[4]", "result": 2860, "unit": "ng·h/mL"}, {"measurement": "IC50", "setting": "[5]", "result": 10000, "unit": "nM"}, {"measurement": "IC50", "setting": "[6]", "result": 559, "unit": "nM"}, {"measurement": "inhibition", "setting": "[7]", "result": "Active"}, {"measurement": "IC50", "setting": "[8]", "result": 231, "unit": "nM"}, {"measurement": "Activity", "setting": "[9]", "result": "Dose-dependent effect"}, {"measurement": "IC50", "setting": "[10]", "result": 138, "unit": "nM"}, {"measurement": "IC50", "setting": "[11]", "result": 351, "unit": "nM"}, {"measurement": "IC50", "setting": "[12]", "result": 2340, "unit": "nM"}]}
